Results from different studies.
Compare with care: the assays were run in different laboratories.
Read-out: metabolic stability
Species: human
Sample: liver microsomes

Compound	setting	microsomal CLint [µL/min/mg]
CC(C)N(c1ccc(C#N)cc1)c1ccc(NC(=O)CN(C)c2ccccc2N2CCCC2=O)cn1	–	309
CC1(C)NC(=O)N(c2ccc(F)c(OC(F)(F)F)c2)C1=O	–	< 7
CCOCC(=O)N1CCC[C@H](C(=O)NCc2nc(-c3ccc(-n4cccn4)cc3)cs2)C1	0.5 µM	64
O=C(N1CCCCC1)C12CC(c3ccccc3)(C1)C2	2 µM, pH 7.4	24
CCCCCCCCCCCCCCCC(=O)NCCOC(=O)C[C@@H](CN)CC(C)C	1 µM, pH 7.4	22.9
N#Cc1ccc(-c2csc(CNC(=O)[C@H]3CCCN(C(=O)N4CCCO4)C3)n2)cc1	0.5 µM	112
O=c1c2ccc(OCc3cccc(OC(F)(F)F)c3)cc2[nH]c2ccc(Cl)c(F)c12	1 µM, pH 7.4	1.24
O=C(NCc1nc(-c2ccccc2)cs1)[C@H]1CCCN(C(=O)COCC2CC2)C1	0.5 µM	102
O=c1c2ccc(Oc3ccccc3OC(F)(F)F)cc2[nH]c2cc(Cl)cc(F)c12	1 µM, pH 7.4	20.3
CCS(=O)(=O)N1CCC2(CC1)NC(=O)N(c1ccc(F)c(C(F)(F)F)c1)C2=O	–	< 7
O=c1c2ccc(Oc3cccc(OC(F)(F)F)c3)cc2[nH]c2cc(Cl)cc(F)c12	1 µM, pH 7.4	2.96
NCCCOCC(=O)N1CCC[C@H](C(=O)NCc2nc(-c3ccc(C4CC4)cc3)cs2)C1	0.5 µM	11
Cc1ccc(N(C)c2ccc(NC(=O)CN(C)c3ccccc3N3CCCC3=O)cc2)cc1	–	347
CCCCCCOc1ccc2c(=O)c3c([nH]c2c1)CCCC3	1 µM, pH 7.4	92.2
COCC(=O)N1CCC[C@H](C(=O)NCc2nc(-c3ccc(F)cc3)cs2)C1	0.5 µM	14
CCCN(CCC)CCNc1ccc2c(=O)c3c([nH]c2c1)CCCC3	1 µM, pH 7.4	21.4
CC1(C)NC(=O)N(c2ccc(F)c(CC(F)(F)F)c2)C1=O	–	< 7
O=c1c2ccccc2[nH]c2cc(Oc3ccc(OC(F)(F)F)cc3)ccc12	1 µM, pH 7.4	20.9
Cc1ccc(-c2csc(CNC(=O)[C@H]3CCCN(C(=O)[C@H]4CCC(C)(C)O4)[C@H]3C)n2)cn1	0.5 µM	155
CCN(c1ccc(C)cc1)c1ccc(NC(=O)CN(C)c2ccccc2N2CCCC2=O)cn1	–	408
O=c1c2ccc(Oc3ccc(OC(F)(F)F)cc3)cc2[nH]c2ccc(F)c(Cl)c12	1 µM, pH 7.4	7.54
